ChEMBL document CHEMBL1143817, “Pharmacokinetics of penicillin g in very-low-birth-weight neonates” (Antimicrob Agents Chemother, 2007)
Where “and” joins values, the source holds several entries; their conditions need not be identical. Equal values may be shown once.

Tests used:
Format in all cases: ADME, organism-based
Homo sapiens [1] = test: Effect on glomerular filtration in human very low birth weight preterm neonates urine assessed as creatinine clearance at 30 mg/kg, iv administered every 12 hr after 24 hrs; set-up: dose 30 mg/kg, route intravenous; conditions: in vivo
[2] = Half life in human term neonates at 15 mg/kg, im administered every 12 hrs after 24 hrs; set-up: dose 15 mg/kg, route intramuscular; conditions: in vivo
[3] = Cmax in human very low birth weight preterm neonates at 28 mg/kg, iv administered every 12 hrs after 24 hrs; set-up: dose 28 mg/kg, route intravenous; conditions: in vivo
Method in brief: (§1)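 Penicillin G was diluted in normal saline to 50,000 IU/ml and given as a slow (~2 min) IV bolus q12h (group 1, 50,000 IU/kg; group 2, 25,000 IU/kg) to neonates of <28 wk GA and <1,200 g. Plasma was sampled at steady state (doses 3–8): predose and at 2 and 30 min, 1.5, 4, 8 and 12 h. Assay by HPLC-UV (200 nm). AUC0-12 by log-linear trapezoidal rule; noncompartmental bolus model.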

Homo sapiens [4] = test: Effect on glomerular filtration in human very low birth weight preterm neonates urine assessed as creatinine excretion at 15 mg/kg, iv administered every 12 hrs after 24 hrs; set-up: dose 15 mg/kg, route intravenous; conditions: in vivo
Method in brief: (§2)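 Creatinine excretion was measured in urine collected in 4-h intervals over the 12 h after a steady-state IV penicillin G dose (25,000 or 50,000 IU/kg q12h). Diapers were weighed to estimate losses, and a period was accepted if ≥90% of its output was collected. Excretion is expressed per 24 h per kg.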

Homo sapiens [5] = test: Volume of distribution at steady state in human term neonates at 15 mg/kg, im administered every 12 hrs after 24 hrs; set-up: dose 15 mg/kg, route intramuscular; conditions: in vivo
[6] = Clearance in human very low birth weight preterm neonates at 28 mg/kg, iv administered every 12 hrs after 24 hrs; set-up: dose 28 mg/kg, route intravenous; conditions: in vivo; method in brief: as §1
[7] = AUC (0 to 12) in human very low birth weight preterm neonates at 14 mg/kg, iv administered every 12 hrs after 24 hrs; set-up: time < 12 hr, dose 14 mg/kg, route intravenous; conditions: plasma; method in brief: as §1
[8] = Cmax in human very low birth weight preterm neonates at 14 mg/kg, iv administered every 12 hrs after 24 hrs; set-up: dose 14 mg/kg, route intravenous; conditions: in vivo; method in brief: as §1
[9] = Half life in human very low birth weight preterm neonates at 28 mg/kg, iv administered every 12 hrs after 24 hrs; set-up: dose 28 mg/kg, route intravenous; conditions: in vivo; method in brief: as §1
[10] = Clearance in human very low birth weight preterm neonates at 14 mg/kg, iv administered every 12 hrs after 24 hrs; set-up: dose 14 mg/kg, route intravenous; conditions: in vivo; method in brief: as §1
[11] = Volume of distribution at steady state in human very low birth weight preterm neonates at 14 mg/kg, iv; set-up: dose 14 mg/kg, route intravenous; conditions: in vivo, read-out: Vdss; method in brief: as §1
[12] = Cmin in human very low birth weight preterm neonates at 28 mg/kg, iv administered every 12 hrs after 24 hrs; set-up: dose 28 mg/kg, route intravenous; conditions: in vivo, read-out: Cmin; method in brief: as §1
Homo sapiens [13] = test: Effect on glomerular filtration in human very low birth weight preterm neonates urine assessed as creatinine excretion at 30 mg/kg, iv administered every 12 hrs after 24 hrs; set-up: dose 30 mg/kg, route intravenous; conditions: in vivo; method in brief: as §2
[14] = Cmax in human term neonates at 15 mg/kg, im administered every 12 hrs after 24 hrs; set-up: dose 15 mg/kg, route intramuscular; conditions: in vivo
[15] = Effect on glomerular filtration in human very low birth weight preterm neonates urine assessed as drug clearance at 15 mg/kg, iv administered every 12 hrs after 24 hrs; set-up: dose 15 mg/kg, route intravenous; conditions: read-out: CL_renal
Homo sapiens [16] = test: Effect on glomerular filtration in human very low birth weight preterm neonates urine assessed as creatinine clearance at 15 mg/kg, iv administered every 12 hr after 24 hrs; set-up: dose 15 mg/kg, route intravenous; conditions: in vivo
[17] = Half life in human adults at […], iv administered every 12 hrs after 24 hrs; set-up: route intravenous; conditions: in vivo
[18] = Cmax in human adults at […], iv administered every 12 hrs after 24 hrs; set-up: route intravenous; conditions: in vivo
[19] = AUC (0 to 12) in human very low birth weight preterm neonates at 28 mg/kg, iv administered every 12 hrs after 24 hrs; set-up: time < 12 hr, dose 28 mg/kg, route intravenous; conditions: plasma; method in brief: as §1
[20] = Effect on glomerular filtration in human very low birth weight preterm neonates urine assessed as drug clearance at 30 mg/kg, iv administered every 12 hrs after 24 hrs; set-up: dose 30 mg/kg, route intravenous; conditions: read-out: CL_renal
[21] = Volume of distribution at steady state in human very low birth weight preterm neonates at 28 mg/kg, iv; set-up: dose 28 mg/kg, route intravenous; conditions: in vivo, read-out: Vdss; method in brief: as §1
[22] = Volume of distribution at steady state in human adults at […], iv administered every 12 hrs after 24 hrs; set-up: route intravenous; conditions: in vivo, read-out: Vdss
[23] = Half life in human very low birth weight preterm neonates at 14.3 mg/kg, iv administered every 12 hrs after 24 hrs; set-up: dose 14.3 mg/kg, route intravenous; conditions: in vivo; method in brief: as §1

CC1(C)S[C@@H]2[C@H](NC(=O)Cc3ccccc3)C(=O)N2[C@H]1C(=O)O [PENICILLIN G]
Creatinine_CL (Homo sapiens [1]): 0.26 ml/min and 0.3 ml/min.kg
half-life [2]: 3.4 h
Cmax [3]: 146000 ng/mL
Activity (Homo sapiens [4]): 70.6 µmol/kg
Vdss (Homo sapiens [5]): 0.51 L/kg
clearance [6]: 1.2 mL/min/kg
AUC at 12 h [7]: 161 µg·h/mL
Cmax [8]: 58900 ng/mL
half-life [9]: 3.8 h
clearance [10]: 1.5 mL/min/kg
Vd [11]: 0.64 L/kg
concentration at 24 h [12]: 7100 ng/mL
Activity (Homo sapiens [13]): 50.6 µmol/kg
Cmax [14]: 22000 ng/mL
CL renal [15]: 0.31 mL/min and 0.38 mL/min/kg
Creatinine_CL (Homo sapiens [16]): 0.53 ml/min and 0.57 ml/min.kg
half-life [17]: 0.5 h
Cmax [18]: 45000 ng/mL
AUC at 12 h [19]: 389 µg·h/mL
CL renal [20]: 0.27 mL/min and 0.46 mL/min/kg
Vd [21]: 0.41 L/kg
Vd [22]: 0.5 L/kg
half-life [23]: 4.6 h
